Source: ChEMBL document CHEMBL5661969, “Preclinical evaluation of a potent novel DNA-dependent protein kinase inhibitor NU7441” (Cancer Res, 2006)
Active and inactive are the calls of the source. No cut-off for these calls is given here.

Key:
[1] = tested on: SW-620; assay: Cell cycle arrest in human SW620 cells assessed as increase in G2-M-phase cell population at 10 nM measured after 16 hrs by propidium iodide staining based flow cytometry relative to control; type: functional
[2] = tested on: SW-620; assay: Cell cycle arrest in human SW620 cells assessed as reduction in S-phase cell population at 10 nM measured after 16 hrs by propidium iodide staining based flow cytometry; type: functional
[3] = biological target: T1, DNA-dependent protein kinase catalytic subunit (Homo sapiens, UniProt P78527); assay: Inhibition of DNA-PK in human SW480 cells assessed potentiation of ionizing radiation-induced cytotoxicity by measuring ratio of cytotoxic agent required to kill 90% of the cells in the absence and presence of compound; type: cell-based
[4] = biological target: T1, DNA-dependent protein kinase catalytic subunit; assay: Inhibition of DNA-PK in human HCT-116 cells assessed as potentiation of ionizing radiation-induced cytotoxicity relative to radiation alone; type: cell-based
[5] = biological target: T1, DNA-dependent protein kinase catalytic subunit; assay: Inhibition of DNA-PK in human HCT-116 cells assessed as potentiation of etoposide-induced cytotoxicity relative to etoposide alone; type: cell-based
[6] = (§1) Inhibition of ATM in Chinese hamster DNA-PK proficient V3-YAC cells assessed as potentiation of etoposide-induced cytotoxicity by measuring fold change in etoposide LD90 at 10 umol/L measured after 16 hrs by crystal violet staining based assay relative to etoposide alone; parameters: species or system Cricetulus griseus; conditions: dose 10 µmol/L, condition cancer
[7] = as §1, with “ionizing radiation-induced” for “etoposide-induced”, “radiation” for “etoposide”, “umol/L preincubated for 1 hr followed by gamma-irradiation and” for “umol/L”; parameters: species or system Cricetulus griseus; conditions: dose 10 µmol/L; time 17 hrs; condition cancer
[8] = Cytotoxicity against Chinese hamster DNA-PK deficient V3 cells assessed as increase in etoposide-induced cytotoxicity by measuring fold change in etoposide LD90 at 10 umol/L measured after 16 hrs by crystal violet staining based assay relative to etoposide alone; type: toxicity, cell-based, Cricetulus griseus; conditions: v3, 16 h, 10 µM, dose 10 µmol/L
[9] = Cytotoxicity against Chinese hamster DNA-PK deficient V3 cells assessed as reduction in cell survival measured after 16 hrs by crystal violet staining based assay; type: toxicity, Cricetulus griseus; conditions: v3, 16 h
How it was run: (§2)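 V3 (DNA-PKcs-deficient CHO) and V3-YAC (human DNA-PKcs YAC, kept on G-418 500 μg/mL) cells were grown in RPMI/10% FBS. Exponential cells were exposed to agent in 0.5% DMSO for 16 h, then trypsinized and reseeded at 100–100,000 per dish in drug-free medium. Colonies were stained with crystal violet after 10–14 days and counted. Survival is relative to 0.5% DMSO controls.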

[10] = Selectivity ratio of LD90 for cytotoxicity against Chinese hamster DNA-PK proficient V3-YAC cells to LD90 for cytotoxicity against Chinese hamster DNA-PK deficient V3 cells; type: toxicity, cell-based, Cricetulus griseus
How it was run: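 Clonogenic survival of V3 and V3-YAC Chinese hamster ovary cells, RPMI/10% FBS, V3-YAC kept under G-418 at 500 μg/mL. Colonies read 10–14 days later. LD90 is the dose or concentration killing 90%, and the LD90 ratio gives the fold change.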

[11] = tested on: SW-620; assay: Induction of DNA damage in human SW620 cells assessed as loss of gamma-H2AX phosphorylation foci formation at 1 umol/L preincubated for 1 hr followed by compound washout and measured after 4 hrs by DAPI staining based immunofluorescence microscopic analysis relative to control; type: functional; conditions: dose 1 µmol/L, at 1 µM
How it was run: (§3)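 SW620 cells on coverslips at 50–70% confluence, preincubated 1 h ± 1 μmol/L agent, then 1 μmol/L etoposide for 1 h, washed three times, and kept ± agent for up to 24 h. Fixation in −20 °C methanol, then anti-γH2AX Ser139 antibody with FITC secondary and DAPI mounting. Foci counted in 30 nuclei from three areas per sample, in triplicate.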

[12] = tested on: SW-620; assay: Induction of DNA damage in human SW620 cells assessed as increase in formation of gamma-H2AX phosphorylation foci per cell at 1 umol/L preincubated for 1 hr followed by compound washout and measured after 30 mins by DAPI staining based immunofluorescence microscopic analysis; type: functional; conditions: dose 1 µmol/L; how it was run: as §3
[13] = tested on: SW-620; assay: Cell cycle arrest in human SW620 cells assessed as reduction in S-phase cell population at 0.1 uM measured after 16 hrs by propidium iodide staining based flow cytometry; type: functional
[14] = Cytotoxicity against Chinese hamster DNA-PK proficient V3-YAC cells assessed as reduction in cell survival measured after 16 hrs by crystal violet staining based assay; type: toxicity, Cricetulus griseus; how it was run: as §2
[15] = tested on: SW-620; assay: Cell cycle arrest in human SW620 cells assessed as increase in G2-M-phase cell population at 0.1 uM measured after 16 hrs by propidium iodide staining based flow cytometry relative to control; type: functional
[16] = tested on: SW-620; assay: Induction of DNA damage in human SW620 cells assessed as loss of gamma-H2AX phosphorylation foci formation at 1 umol/L preincubated for 1 hr followed by compound washout and measured after 16 hrs by DAPI staining based immunofluorescence microscopic analysis relative to control; type: functional; conditions: dose 1 µmol/L, at 1 µM; how it was run: as §3
[17] = tested on: SW-620; assay: Antitumor activity against human SW620 cells xenografted in athymic nude CD1 mouse assessed as tumor growth delay at 11.35 mg/kg, ip administered 5 times daily for 5 days; type: functional; conditions: time 5 day
[18] = Toxicity in human SW620 cell xenografted athymic nude CD1 mouse assessed as maximum body weight loss at 11.35 mg/kg, ip administered 5 times daily for 5 days relative to control; type: organism-based, SW-620; conditions: in vivo, 120 h, time 5 day

T1 sequence (P78527 whole entry): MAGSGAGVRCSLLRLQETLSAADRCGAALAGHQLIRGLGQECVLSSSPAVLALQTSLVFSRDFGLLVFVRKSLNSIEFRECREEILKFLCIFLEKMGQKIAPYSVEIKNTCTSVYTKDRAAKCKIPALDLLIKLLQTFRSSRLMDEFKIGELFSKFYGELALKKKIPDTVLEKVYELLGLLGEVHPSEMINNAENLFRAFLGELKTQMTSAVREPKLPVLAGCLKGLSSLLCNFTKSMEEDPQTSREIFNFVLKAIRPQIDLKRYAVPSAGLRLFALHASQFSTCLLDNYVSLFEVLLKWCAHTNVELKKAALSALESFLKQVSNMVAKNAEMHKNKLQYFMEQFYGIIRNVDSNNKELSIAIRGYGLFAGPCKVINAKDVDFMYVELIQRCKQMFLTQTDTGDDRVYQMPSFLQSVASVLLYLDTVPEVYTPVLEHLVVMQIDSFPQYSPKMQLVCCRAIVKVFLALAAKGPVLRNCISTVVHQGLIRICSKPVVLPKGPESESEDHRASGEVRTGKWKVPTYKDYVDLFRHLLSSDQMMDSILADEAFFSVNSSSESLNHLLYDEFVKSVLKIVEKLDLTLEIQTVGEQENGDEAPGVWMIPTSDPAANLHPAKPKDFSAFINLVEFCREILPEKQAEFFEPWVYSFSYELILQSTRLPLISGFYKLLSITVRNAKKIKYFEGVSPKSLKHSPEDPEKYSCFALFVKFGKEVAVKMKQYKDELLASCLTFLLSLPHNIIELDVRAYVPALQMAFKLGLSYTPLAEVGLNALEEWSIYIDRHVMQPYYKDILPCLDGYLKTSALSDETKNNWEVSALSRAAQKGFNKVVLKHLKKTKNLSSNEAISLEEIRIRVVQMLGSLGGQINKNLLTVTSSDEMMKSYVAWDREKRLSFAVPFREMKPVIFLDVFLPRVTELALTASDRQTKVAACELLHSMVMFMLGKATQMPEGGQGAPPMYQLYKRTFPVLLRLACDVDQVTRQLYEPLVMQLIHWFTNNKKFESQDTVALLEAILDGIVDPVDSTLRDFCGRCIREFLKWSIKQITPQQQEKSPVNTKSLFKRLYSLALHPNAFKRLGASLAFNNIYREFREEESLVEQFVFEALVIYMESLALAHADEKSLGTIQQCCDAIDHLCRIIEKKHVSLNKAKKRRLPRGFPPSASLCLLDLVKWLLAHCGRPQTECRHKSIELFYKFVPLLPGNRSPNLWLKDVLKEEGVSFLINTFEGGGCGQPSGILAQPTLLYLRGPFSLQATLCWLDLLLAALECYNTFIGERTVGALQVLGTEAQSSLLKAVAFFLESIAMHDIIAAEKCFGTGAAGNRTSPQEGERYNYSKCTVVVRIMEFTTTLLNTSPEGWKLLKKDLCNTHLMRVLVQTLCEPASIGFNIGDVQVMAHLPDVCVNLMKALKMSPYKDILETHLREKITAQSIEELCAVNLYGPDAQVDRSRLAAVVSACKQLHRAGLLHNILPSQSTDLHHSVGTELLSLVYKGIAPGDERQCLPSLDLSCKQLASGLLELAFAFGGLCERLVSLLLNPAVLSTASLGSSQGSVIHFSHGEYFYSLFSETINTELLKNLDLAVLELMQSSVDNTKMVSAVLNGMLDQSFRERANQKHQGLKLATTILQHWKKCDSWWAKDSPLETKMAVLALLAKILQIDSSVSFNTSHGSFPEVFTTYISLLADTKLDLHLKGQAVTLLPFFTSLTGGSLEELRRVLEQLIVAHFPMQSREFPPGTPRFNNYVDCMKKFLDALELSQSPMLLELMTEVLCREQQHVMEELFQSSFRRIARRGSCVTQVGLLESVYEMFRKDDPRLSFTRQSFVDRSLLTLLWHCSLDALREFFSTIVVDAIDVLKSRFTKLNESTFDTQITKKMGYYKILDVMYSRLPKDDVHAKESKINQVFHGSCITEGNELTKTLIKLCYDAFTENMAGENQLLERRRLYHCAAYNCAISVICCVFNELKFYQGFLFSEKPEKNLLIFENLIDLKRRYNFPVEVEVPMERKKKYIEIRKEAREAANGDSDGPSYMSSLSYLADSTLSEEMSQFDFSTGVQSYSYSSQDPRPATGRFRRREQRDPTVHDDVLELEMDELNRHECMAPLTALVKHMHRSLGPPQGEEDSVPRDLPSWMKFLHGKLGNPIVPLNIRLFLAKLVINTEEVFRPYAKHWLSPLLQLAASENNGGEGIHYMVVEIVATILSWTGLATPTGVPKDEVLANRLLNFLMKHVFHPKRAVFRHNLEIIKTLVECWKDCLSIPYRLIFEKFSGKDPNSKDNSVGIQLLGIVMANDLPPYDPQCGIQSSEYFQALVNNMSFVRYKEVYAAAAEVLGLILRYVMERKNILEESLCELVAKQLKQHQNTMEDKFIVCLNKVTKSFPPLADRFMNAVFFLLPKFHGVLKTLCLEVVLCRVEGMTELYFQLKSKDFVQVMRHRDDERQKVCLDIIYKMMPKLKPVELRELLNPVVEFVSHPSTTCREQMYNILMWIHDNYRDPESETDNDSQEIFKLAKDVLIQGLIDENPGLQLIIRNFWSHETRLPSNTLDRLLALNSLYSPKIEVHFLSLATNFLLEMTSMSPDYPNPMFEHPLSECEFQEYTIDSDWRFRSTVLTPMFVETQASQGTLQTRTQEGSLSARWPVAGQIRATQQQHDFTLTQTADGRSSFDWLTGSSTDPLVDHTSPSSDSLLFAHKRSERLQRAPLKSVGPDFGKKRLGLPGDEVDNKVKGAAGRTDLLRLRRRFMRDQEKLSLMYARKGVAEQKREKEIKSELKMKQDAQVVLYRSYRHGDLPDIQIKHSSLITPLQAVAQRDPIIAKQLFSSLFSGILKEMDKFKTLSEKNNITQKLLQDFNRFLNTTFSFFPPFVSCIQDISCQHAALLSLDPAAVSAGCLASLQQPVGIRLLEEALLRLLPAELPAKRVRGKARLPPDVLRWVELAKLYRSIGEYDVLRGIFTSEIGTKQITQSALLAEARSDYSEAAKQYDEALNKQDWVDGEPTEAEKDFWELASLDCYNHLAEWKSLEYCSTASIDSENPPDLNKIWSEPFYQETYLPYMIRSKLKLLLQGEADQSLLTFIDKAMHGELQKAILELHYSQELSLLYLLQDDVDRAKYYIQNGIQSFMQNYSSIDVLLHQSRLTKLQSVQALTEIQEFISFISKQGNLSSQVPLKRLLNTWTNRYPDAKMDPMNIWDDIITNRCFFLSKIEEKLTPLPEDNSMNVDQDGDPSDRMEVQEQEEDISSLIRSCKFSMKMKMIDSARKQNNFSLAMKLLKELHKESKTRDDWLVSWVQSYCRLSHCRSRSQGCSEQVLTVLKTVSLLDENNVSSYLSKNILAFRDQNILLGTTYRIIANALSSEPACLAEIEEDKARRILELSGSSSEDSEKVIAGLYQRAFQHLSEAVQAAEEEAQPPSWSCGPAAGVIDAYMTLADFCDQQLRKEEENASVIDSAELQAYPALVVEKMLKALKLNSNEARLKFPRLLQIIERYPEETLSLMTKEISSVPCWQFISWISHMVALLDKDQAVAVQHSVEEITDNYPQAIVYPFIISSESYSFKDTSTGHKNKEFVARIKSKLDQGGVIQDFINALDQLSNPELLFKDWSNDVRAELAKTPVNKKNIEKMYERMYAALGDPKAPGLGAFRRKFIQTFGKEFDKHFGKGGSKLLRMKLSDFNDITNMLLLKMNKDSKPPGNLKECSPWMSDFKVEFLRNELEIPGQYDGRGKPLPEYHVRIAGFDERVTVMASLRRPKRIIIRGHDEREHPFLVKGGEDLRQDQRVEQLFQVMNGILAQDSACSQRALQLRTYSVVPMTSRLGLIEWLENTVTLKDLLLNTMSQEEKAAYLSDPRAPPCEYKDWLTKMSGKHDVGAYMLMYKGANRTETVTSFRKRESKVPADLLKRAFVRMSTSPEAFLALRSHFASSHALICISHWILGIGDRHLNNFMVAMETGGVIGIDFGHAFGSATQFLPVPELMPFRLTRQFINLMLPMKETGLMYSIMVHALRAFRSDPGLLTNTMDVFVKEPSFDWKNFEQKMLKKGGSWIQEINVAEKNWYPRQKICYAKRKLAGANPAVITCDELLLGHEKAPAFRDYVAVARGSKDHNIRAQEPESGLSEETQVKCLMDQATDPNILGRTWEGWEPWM

With `COc1cccc2c1C(=O)c1c(O)c3c(c(O)c1C2=O)C[C@@](O)(C(=O)CO)C[C@@H]3O[C@H]1C[C@H](N)[C@H](O)[C@H](C)O1` [DOXORUBICIN] the Activity [1] was 158% and the Activity [2] was “Active”.

`O=c1cc(N2CCOCC2)oc2c(-c3ccccc3)cccc12` showed a Ratio [3] of 1.9.

For `CC(=O)c1ccc(N2CCOCC2)cc1O`, the fold change (FC) [4] was 4 and the fold change (FC) [5] was 15.

`COC[C@H]1OC(=O)c2coc3c2[C@@]1(C)C1=C(C3=O)[C@@H]2CCC(=O)[C@@]2(C)C[C@H]1OC(C)=O` showed a Ratio [3] of 2.8.

With `O=c1cc(-c2cccc3c2Sc2ccccc2S3)oc(N2CCOCC2)c1` [KU-55933] the “fold change (FC)” value [6] was 6, the “fold change (FC)” value [7] was 2 and the “fold change (FC)” value [8] was 6.

`COc1cc([C@@H]2c3cc4c(cc3[C@@H](O[C@@H]3O[C@@H]5CO[C@@H](C)O[C@H]5[C@H](O)[C@H]3O)[C@H]3COC(=O)[C@H]23)OCO4)cc(OC)c1O` [ETOPOSIDE] gave an LD90 [9] of 0.6 µmol/L, a selectivity ratio [10] of 3 and an Activity [11] of 39%. The Activity [12] was 22, the Activity [13] was “Active” and the LD90 [14] was 1.8 µmol/L. For the same molecule, the Activity [15] was 83% and the Activity [16] was 5.3%.

`COc1cc([C@@H]2c3cc4c(cc3[C@@H](O[C@@H]3O[C@@H]5CO[C@@H](C)O[C@H]5[C@H](O)[C@H]3O)[C@H]3COC(=O)[C@H]23)OCO4)cc(OC)c1OP(=O)(O)O` [ETOPOSIDE PHOSPHATE] gave a Time [17] of 2.7 days and an Activity [18] of 6%.
